Source: PubChem BioAssay (several laboratories)
This is a sample that favours compounds with a hit; in the whole collection about 3.6% have one here.
STAT3 activator: activators of IL-6 induced STAT3 signaling | AID 871 | activation (% of control), % at 5.6 µM | U3A cells, IL-6 STAT3-luciferase reporter, luminescence; 100% = signal with IL-6 EC80 alone | actives 0.91% (n = 190,000);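 active = activation above the screen-wide mean of compound activation plus 3 SD, cut at about 130% in these data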
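Assay system – human STAT1-deficient U3A cells with stable STAT3-luciferase reporter · Also added – IL-6 (33 ng/mL) · Schedule – compound 1 h, then IL-6 6 h at 37 °C · Technique – reporter luminescence signal · Evaluation – % activation versus median of IL-6-stimulated wells · Benchmarks – IL-6-only wells as 100% reference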
HSF1 inh: HSF1 inhibition; NIH3T3-HGL HSE-luciferase, MG132-induced, luminescence 8 h; stronger effect = lower value; activity change, negative = inhibition, % at 7.5 µM (by protocol); actives 0.77% (n = 300,000);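 active = more than half of replicate wells show activity change below -50%, luminescence cut by over half; inconclusive = some wells, but at most half, below -50%; inactive = no replicate well below -50%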;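 also: luciferase reports HSF-1 transcriptional activity via heat shock element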
PolyA inh: blocks polyadenylation in yeast reporter cells; activity score, % at 12 µM; S. cerevisiae SKY197-pL101 polyadenylation reporter, beta-gal luminescence; efflux-impaired pdr1/pdr3 knockout yeast; score 100 = 6 SD above DMSO; actives 0.02% (n = 300,000); AID 1875;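 active = lowest replicate activity score at least 50, where 100 means six control SD above control mean; inconclusive = lowest score under 50 but half or more replicates reach 50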;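 also: yeast exposed to compound for 9 h at 30 °C; higher score means more reporter readthrough which indicates perturbed polyadenylation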
Hsp70 activator: switches on Hsp70 transcription. activation, % at 10 µM. actives 0.04% (n = 200,000). HeLa Hsp70 promoter luciferase reporter, luminescence; scaled: vehicle 0, proteasome-inhibitor control 100%. AID 1203;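 active = activation above the mean across all tested compounds plus 3 SD, cutoff set per campaign, cut at about 5.5% in these data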
AHR activator: human AHR activation. P35869. AHR-responsive luciferase reporter cells, luminescence. activation, % at 5 µM. actives 2.5% (n = 320,000). AID 2796; in the data active = activation above about 47%
PERK inhibitor: human PERK inhibition, primary cell-based screen. Q9NZJ5. CHO PERK-DD fusion, SEAP luminescence translation reporter. inhibition, % at 5.6 µM. actives 0.17% (n = 220,000);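 active = inhibition above the mean inhibition of all tested compounds plus 3 SD, set separately per screening campaign, cut at about 2.9% in these data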;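 also: PERK kinase domain activated by AP20187 dimerizer at 100 nM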
AHR act confirm: confirmation of human aryl hydrocarbon receptor activators | shares compounds with AHR activator | human cells, AHR-responsive luciferase reporter, luminescence | activation, % at 9 µM | actives 87% (n = 2,300) | AID 2845; in the data active = activation above about 49%;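 also: HepG2 hepatoma cells carrying a DRE-driven firefly luciferase reporter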
PXR act counter: activates human PXR in AHR activator counter-screen | shares compounds with AHR activator | AID 434939 | activation, % at 11.6 µM | cell-based PXR reporter, luciferase luminescence | actives 88% (n = 2,300); in the data active = activation above about 11%;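 also: human hepatoma DPX-2 cells expressing full-length human PXR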
Numbers stand for hits; - = inactive; ? = inconclusive; . = no result given.

SMILES	STAT3 activator	HSF1 inh	PolyA inh	Hsp70 activator	AHR activator	PERK inhibitor	AHR act confirm	PXR act counter
COc1ccc(Nc2nc(-c3ccccc3)nc3ccccc23)cc1	.	-	-	.	-	.	.	.
CC(C)=NNc1nc(-c2ccccc2)cs1	-	-	-	-	102	-	107	15
COc1ccc2sc(-c3ccc(SC)cc3)c(C#CCO)c2c1	.	.	.	.	85.2	.	90.2	33.9
Brc1ccc(-c2nnc(-c3ccccc3)c(N3CCSCC3)n2)cc1	-	-	-	-	123.4	-	93.3	74.8
CCC(C)[C@H](NC(=O)OC(C)(C)C)C(=O)N/N=C/c1cccc2nccnc12 (stereo partly specified)	-	-	-	-	-	-	.	.
C=CCn1c(=N)n(CC(=O)c2ccccc2)c2ccccc21	.	-	-	.	102	.	88	47
CCOC(=O)C1CCN(C(=O)COc2ccc(Br)cc2Br)CC1	-	-	-	-	-	-	.	.
O=C(N/N=C/c1[nH]c2ccccc2c1Cl)c1cccc(Br)c1	.	-	-	.	-	-	.	.
COc1ccccc1NC(=O)C(=N\O)/C(C)=N/O	-	-	-	-	88.7	-	115.7	25.2
COC(=O)CCC(C)N1CCC(Oc2ccc(C(=O)N3CCCC3)cc2)CC1 (stereo unspecified)	.	-	-	.	-	.	.	.
COc1ccc2sc(-c3ccc(N(C)C)cc3)c(C#CCCO)c2c1	.	.	.	.	108.8	.	129.1	19.1
O=C1Nc2ccccc2C1c1ncc(C(F)(F)F)cc1Cl (stereo unspecified)	.	-	-	.	90.0	.	-	21.4
COc1ccc(CCC(=O)NC(C)c2ccccc2)cc1OC (stereo unspecified)	.	-	-	.	-	.	.	.
COCCNC(=S)N=Nc1c(O)[nH]c2c(C)cc(C)cc12	-	-	-	-	116.2	-	92.9	71.2
CC(/C=C/c1ccccc1)=N\Nc1nc(-c2ccccc2)cs1	-	.	-	-	-	-	.	.
O=C(CC1Sc2ccccc2NC1=O)Nc1ccccc1[N+](=O)[O-] (stereo unspecified)	-	-	-	-	151.5	-	111.2	37.6
CCc1ccc2[nH]c3nc(N/N=C/c4ccc(O)cc4O)nnc3c2c1	.	-	-	.	83	.	90	.
CN1CCN(/N=C/c2nc(-c3ccccc3)n3ccccc23)CC1	-	-	-	-	102.2	-	64.7	15.9
Fc1cccc2sc(Nc3nc4cc5c(cc4s3)OCO5)nc12	-	-	-	-	130.1	-	120.7	12.1
Cn1cc(CN2CCc3c([nH]c4ccccc34)C2C(C)(C)C)cn1 (stereo unspecified)	-	-	?	-	-	-	.	.
CSCCC(NS(=O)(=O)c1cccs1)C(=O)NCc1ccc(C)cc1 (stereo unspecified)	-	-	-	-	-	-	.	.
CNC(=O)NC(=S)NC(=O)c1cccc(Cl)c1	-	-	-	-	-	-	.	.
C/C(=N\Nc1cc(N2CCOCC2)ncn1)c1ccccc1	.	-	-	.	89.4	.	-	49.6
Cc1cccc(-n2ncc3c(NCCCn4ccnc4)ncnc32)c1	-	-	-	-	83	-	57	45
COc1cc(Cl)c(C)cc1NC(=O)c1ccccc1NC(=O)CN1CCOCC1	.	-	-	.	101.3	.	103.3	91.7
SMILES	STAT3 activator	HSF1 inh	PolyA inh	Hsp70 activator	AHR activator	PERK inhibitor	AHR act confirm	PXR act counter
O=[N+]([O-])c1cccc(NC(=S)N2CCc3ccccc3C2)c1	-	-	-	-	105	-	92	54
COc1cc2c(cc1NC(=S)Nc1cccc(C(F)(F)F)c1)oc1ccccc12	-	-	-	-	106.8	-	92.1	29.3
O=C1c2ccccc2NC(c2ccco2)N1O (stereo unspecified)	-	-	-	-	-	-	.	.
c1ccc2nc3c(nc2c1)[nH]c1ccccc13	-	-	-	-	157.8	-	158.4	13.9
CN(C)Cc1c(C(=O)N/N=C/C2CC=CCC2)nnn1-c1nonc1N (stereo unspecified)	.	-	-	.	-	.	.	.
CC(C)CN(C(=O)CSc1nc2ccccc2[nH]1)C1CCS(=O)(=O)C1 (stereo unspecified)	.	.	.	.	-	.	.	.
Cc1nc(NC(=O)CSc2nnc(-c3ccc4c(c3)OCO4)o2)c(Cl)cc1Cl	-	-	-	-	128	-	105	88
COc1cccc(NC(=O)COC(=O)C2CCCCC2)c1	.	.	.	.	-	.	.	.
